Values after ≈ are worked out from the molar mass of the structure shown.
How the values were obtained:
[1] = tested on: Mycobacterium tuberculosis; assay: Growth inhibition of Mycobacterium bovis BCG ATCC 35743 at active stage at 1.56 ug/ml measured after 8 days by nitrate reductase dye based two fold dilution method relative to control; assay type: functional; details: BCG str. ATCC 35743, 192 h, read-out: GI
Summary of the method: (§1)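 M. bovis BCG was grown in Dubos medium and assayed in Mycobacterium pheli minimal medium (pH 6.6), with compounds from DMSO stocks. Incubation lasted 8 days for active and 12 days for dormant cultures. Viability was read by nitrate reductase at 540 nm against cell-free blanks, with vehicle set as 100% growth. Primary screen was at 30, 10 and 3 µg/ml, in triplicate, mean ± SD. MIC was taken from dose-response curves.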

[2] = Selectivity index, ratio of GI50 for human HeLa cells to MIC for Mycobacterium tuberculosis H37Ra ATCC 25177 at dormant stage; assay type: toxicity, cell-based; details: read-out: Selectivity Index
Summary of the method: (§2)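 SI is the cell-line GI50 divided by the dormant-stage mycobacterial MIC. […] THP-1 macrophages were PMA-differentiated for 24 h.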

[3] = tested on: Mycobacterium tuberculosis; assay: Growth inhibition of Mycobacterium tuberculosis H37Ra ATCC 25177 at dormant stage at 50 ug/ml measured after 12 days by XTT dye based two fold dilution method relative to control; assay type: functional; details: H37Ra ATCC 25177, 288 h, read-out: GI
Summary of the method: (§3)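 MTB H37Ra was grown in Dubos medium, then exposed in Mycobacterium pheli minimal medium (pH 6.6) to compounds dissolved in DMSO. The assay ended on day 8 (active) or day 12 (dormant). Viable cells were measured by XTT reduction menadione assay at 470 nm, blank-corrected, relative to vehicle control. Triplicates were expressed as mean ± SD. MIC came from dose-response curves.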

Staphylococcus aureus = assay: Growth inhibition of Staphylococcus aureus NCIM 2010 at 3 ug/ml measured after 12 hrs relative to control; assay type: functional; details: NCIM 2010, 12 h, read-out: GI
Summary of the method: (§4)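 Bacteria grown in LB at 37 °C and 180 rpm to OD 1. Compounds added to wells, then 0.1% inoculum of 1 OD culture (620 nm). Growth read as OD at 620 nm after 8 h for gram-negative and after 12 h for gram-positive strains.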

[4] = Selectivity index, ratio of GI50 for HUVEC to MIC for Mycobacterium bovis BCG ATCC 35743 at dormant stage; details: pooled result: one value given for 6 cell lines, strains, targets or settings; summary of the method: as §2
[5] = tested on: Mycobacterium tuberculosis; assay: Growth inhibition of Mycobacterium tuberculosis H37Ra ATCC 25177 at dormant stage at 3.13 ug/ml measured after 12 days by XTT dye based two fold dilution method relative to control; assay type: functional; details: H37Ra ATCC 25177, 288 h, read-out: GI; summary of the method: as §3
[6] = Selectivity index, ratio of GI50 for human A549 cells to MIC for Mycobacterium tuberculosis H37Ra ATCC 25177 at dormant stage; assay type: toxicity, cell-based; details: read-out: Selectivity Index; summary of the method: as §2
[7] = tested on: Mycobacterium tuberculosis; assay: Growth inhibition of Mycobacterium tuberculosis H37Ra ATCC 25177 at dormant stage at 0.78 ug/ml measured after 12 days by XTT dye based two fold dilution method relative to control; assay type: functional; details: H37Ra ATCC 25177, 288 h, read-out: GI; summary of the method: as §3
[8] = tested on: Mycobacterium tuberculosis; assay: Growth inhibition of Mycobacterium tuberculosis H37Ra ATCC 25177 at dormant stage measured after 12 days by XTT dye based two fold dilution method; assay type: functional; details: H37Ra ATCC 25177, 288 h; summary of the method: as §3
Bacillus subtilis [9] = assay: Growth inhibition of Bacillus subtilis NCIM 2079 at 10 ug/ml measured after 12 hrs relative to control; assay type: functional; details: NCIM 2079, 12 h, read-out: GI; summary of the method: as §4
Bacillus subtilis [10] = assay: Growth inhibition of Bacillus subtilis NCIM 2079 at 30 ug/ml measured after 12 hrs relative to control; assay type: functional; details: NCIM 2079, 12 h, read-out: GI; summary of the method: as §4
[11] = Cytotoxicity against human HeLa cells at 100 ug/ml assessed as growth inhibition measured after 48 hrs by MTT assay relative to control; assay type: toxicity, cell-based; details: read-out: GI
[12] = tested on: Mycobacterium tuberculosis; assay: Growth inhibition of Mycobacterium tuberculosis H37Ra ATCC 25177 at active stage at 0.78 ug/ml measured after 8 days by XTT dye based two fold dilution method relative to control; assay type: functional; details: H37Ra ATCC 25177, 192 h, read-out: GI; summary of the method: as §3
[13] = tested on: Mycobacterium tuberculosis; assay: Growth inhibition of Mycobacterium tuberculosis H37Ra ATCC 25177 at active stage at 3.13 ug/ml measured after 8 days by XTT dye based two fold dilution method relative to control; assay type: functional; details: H37Ra ATCC 25177, 192 h, read-out: GI; summary of the method: as §3
[14] = tested on: Mycobacterium tuberculosis; assay: Growth inhibition of Mycobacterium bovis BCG ATCC 35743 at dormant stage measured after 12 days by nitrate reductase dye based two fold dilution method; assay type: functional; details: BCG str. ATCC 35743, 288 h; summary of the method: as §1
[15] = tested on: Mycobacterium tuberculosis; assay: Growth inhibition of Mycobacterium bovis BCG ATCC 35743 at active stage at 3.13 ug/ml measured after 8 days by nitrate reductase dye based two fold dilution method relative to control; assay type: functional; details: BCG str. ATCC 35743, 192 h, read-out: GI; summary of the method: as §1
[16] = tested on: Mycobacterium tuberculosis; assay: Growth inhibition of Mycobacterium tuberculosis H37Ra ATCC 25177 at dormant stage at 6.25 ug/ml measured after 12 days by XTT dye based two fold dilution method relative to control; assay type: functional; details: H37Ra ATCC 25177, 288 h, read-out: GI; summary of the method: as §3
[17] = tested on: Mycobacterium tuberculosis; assay: Growth inhibition of Mycobacterium bovis BCG ATCC 35743 at active stage at 25 ug/ml measured after 8 days by nitrate reductase dye based two fold dilution method relative to control; assay type: functional; details: BCG str. ATCC 35743, 192 h, read-out: GI; summary of the method: as §1
[18] = tested on: Mycobacterium tuberculosis; assay: Growth inhibition of Mycobacterium bovis BCG ATCC 35743 at dormant stage at 3 ug/ml measured after 12 days by nitrate reductase dye based two fold dilution method relative to control; assay type: functional; details: BCG str. ATCC 35743, 288 h, read-out: GI; summary of the method: as §1
[19] = Selectivity index, ratio of GI50 for […]-differentiated human THP1 cells to MIC for Mycobacterium tuberculosis H37Ra ATCC 25177 at dormant stage; assay type: toxicity, cell-based, THP-1; details: read-out: Selectivity Index; summary of the method: as §2
Bacillus subtilis [20] = assay: Antibacterial activity against Bacillus subtilis NCIM 2079 measured after 12 hrs; assay type: functional; details: NCIM 2079, 12 h; summary of the method: as §4
Escherichia coli [21] = assay: Growth inhibition of Escherichia coli NCIM 2688 at 30 ug/ml measured after 8 hrs relative to control; assay type: functional; details: NCIM 2688, 8 h, read-out: GI; summary of the method: as §4
[22] = tested on: Mycobacterium tuberculosis; assay: Growth inhibition of Mycobacterium bovis BCG ATCC 35743 at dormant stage at 10 ug/ml measured after 12 days by nitrate reductase dye based two fold dilution method relative to control; assay type: functional; details: BCG str. ATCC 35743, 288 h, read-out: GI; summary of the method: as §1
Escherichia coli [23] = assay: Antibacterial activity against Escherichia coli NCIM 2688 measured after 8 hrs; assay type: functional; details: NCIM 2688, 8 h; summary of the method: as §4
Escherichia coli [24] = assay: Growth inhibition of Escherichia coli NCIM 2688 at 3 ug/ml measured after 8 hrs relative to control; assay type: functional; details: NCIM 2688, 8 h, read-out: GI; summary of the method: as §4
Escherichia coli [25] = assay: Growth inhibition of Escherichia coli NCIM 2688 at 10 ug/ml measured after 8 hrs relative to control; assay type: functional; details: NCIM 2688, 8 h, read-out: GI; summary of the method: as §4
[26] = tested on: Mycobacterium tuberculosis; assay: Growth inhibition of Mycobacterium tuberculosis H37Ra ATCC 25177 at active stage at 25 ug/ml measured after 8 days by XTT dye based two fold dilution method relative to control; assay type: functional; details: H37Ra ATCC 25177, 192 h, read-out: GI; summary of the method: as §3
[27] = tested on: Mycobacterium tuberculosis; assay: Growth inhibition of Mycobacterium tuberculosis H37Ra ATCC 25177 at active stage at 12.5 ug/ml measured after 8 days by XTT dye based two fold dilution method relative to control; assay type: functional; details: H37Ra ATCC 25177, 192 h, read-out: GI
Pseudomonas fluorescens = assay: Growth inhibition of Pseudomonas fluorescens NCIM 2036 at 3 ug/ml measured after 8 hrs relative to control; assay type: functional; details: NCIM 2036, 8 h, read-out: GI; summary of the method: as §4
[28] = Cytotoxicity against primary HUVEC measured after 48 hrs by MTT assay; assay type: toxicity, cell-based; details: human

Compound	inhibition of growth at 50 µg/mL [3] [%]	inhibition of growth at 3 µg/mL (Staphylococcus aureus) [%]	inhibition of growth at 3.13 µg/mL [5] [%]	inhibition of growth at 0.78 µg/mL [7] [%]	IC50 [8] [µg/mL]	IC90 [8] [µg/mL]	inhibition of growth at 10 µg/mL (Bacillus subtilis [9]) [%]	inhibition of growth at 30 µg/mL (Bacillus subtilis [10]) [%]	inhibition at 48 h, 100 ug/ml [11] [%]	inhibition of growth at 0.78 µg/mL [12] [%]	inhibition of growth at 3.13 µg/mL [13] [%]	IC50 [14] [µg/mL]	IC90 [14] [µg/mL]	inhibition of growth at 6.25 µg/mL [16] [%]	inhibition of growth at 3 µg/mL [18] [%]	MIC (Bacillus subtilis [20]) [µg/mL]	inhibition of growth at 30 µg/mL (Escherichia coli [21]) [%]	inhibition of growth at 10 µg/mL [22] [%]	MIC (Escherichia coli [23]) [µg/mL]	inhibition of growth at 3 µg/mL (Escherichia coli [24]) [%]	also measured
O=C1NC(=S)S/C1=C\c1cc2cc(F)ccc2nc1Cl	110	45.3	28.4	-24.1	5.1 (≈ 15.7 µM)	18 (≈ 55.4 µM)	2.58	-3.29	20	9.07	52.6	3.9 (≈ 12 µM)	5.2 (≈ 16 µM)	73.1	0.38	> 30	46.4	16.9	> 30	18.9	inhibition of growth at 1.56 µg/mL [1]: -13.2%; selectivity ratio [2]: 5.6; Selectivity Index [4]: 18.9; selectivity ratio [6]: 5.6; inhibition of growth at 3.13 µg/mL [15]: 71.3%; inhibition of growth at 25 µg/mL [17]: 99%; selectivity ratio [19]: 5.6; inhibition of growth at 10 µg/mL (Escherichia coli [25]): 27.5%; inhibition of growth at 25 µg/mL [26]: 101%; inhibition of growth at 12.5 µg/mL [27]: 99.9%; inhibition of growth at 3 µg/mL (Pseudomonas fluorescens): 29.3%; GI50 at 48 h [28]: > 100 µg/mL
O=C(O)CN1C(=O)/C(=C/c2cc3cc(F)ccc3nc2Cl)SC1=S	83.2	-0.864	9.18	-24	> 30	> 30	-2.7	-5.15	9.01	-48.2	-12.6	> 30	> 30	7.26	23.9	> 30	-1.67	43.1	> 30	-2.27	inhibition of growth at 10 µg/mL (Escherichia coli [25]): -8.65%; inhibition of growth at 25 µg/mL [26]: 10.4%; inhibition of growth at 12.5 µg/mL [27]: -3.91%; inhibition of growth at 3 µg/mL (Pseudomonas fluorescens): 6.76%; GI50 at 48 h [28]: > 100 µg/mL
Cc1cccc2cc(/C=C3\SC(=S)N(CC(=O)O)C3=O)c(Cl)nc12	102	-24.6	11.5	-43.4	10.3 (≈ 27.2 µM)	19.9 (≈ 52.5 µM)	-19.6	-24.5	3.1	-16	-10.2	> 30	> 30	-2.45	22.7	> 30	-0.186	31.6	> 30	8.28	selectivity ratio [2]: 5; selectivity ratio [6]: 5; selectivity ratio [19]: 5; inhibition of growth at 10 µg/mL (Escherichia coli [25]): 3.38%; inhibition of growth at 25 µg/mL [26]: 93.4%; inhibition of growth at 12.5 µg/mL [27]: 22%; inhibition of growth at 3 µg/mL (Pseudomonas fluorescens): 11.2%; GI50 at 48 h [28]: > 100 µg/mL

— ChEMBL document CHEMBL3877264, “Quinolidene-rhodanine conjugates: Facile synthesis and biological evaluation” (Eur J Med Chem, 2017)
